Bioassay records from PubChem.
Only some compounds are listed: those with a hit (about 3.5% of all), similar ones and a draw of the others.
MrgX1 agonist: agonists of human MrgX1 receptor, primary screen, HEK293 cells, Fluo-4 calcium flux. Mas-related G-protein coupled receptor member X1 (Homo sapiens), Q96LB2. Fluo-4 calcium fluorescence, agonist mode; hits give high values. B-score at 10 µM. hit rate 0.44% among 310,000;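 active means calcium response B-score plate-corrected fluorescence ratio at least 3 library SD, with starting fluorescence B-score inside 5 SD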
Target sequence (Q96LB2 whole entry, looked up): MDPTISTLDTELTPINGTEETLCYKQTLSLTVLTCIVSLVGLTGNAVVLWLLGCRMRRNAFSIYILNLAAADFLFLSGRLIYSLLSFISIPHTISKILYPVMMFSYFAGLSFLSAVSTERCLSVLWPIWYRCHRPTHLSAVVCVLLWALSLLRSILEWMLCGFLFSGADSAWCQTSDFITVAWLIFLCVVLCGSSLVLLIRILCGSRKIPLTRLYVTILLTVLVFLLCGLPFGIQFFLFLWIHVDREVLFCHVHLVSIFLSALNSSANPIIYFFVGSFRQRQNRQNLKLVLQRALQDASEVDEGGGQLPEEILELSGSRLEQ
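Assay system: MrgX1-expressing HEK293 cells / Amount: fifteen thousand cells per well / Doses: test compound in the initial addition of three / Timing: cells plated overnight, dye loaded 0.5 h 37 °C, 0.5 h room temperature / Technique: kinetic calcium dye fluorescence, Fluo-4 NW / Control set: positive and negative controls per plate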
MrgX1 PAM: positive allosteric modulators of MrgX1, primary screen, HEK293 cells, Fluo-4 calcium flux | hit rate 0.63% among 310,000 | B-score at 10 µM | FDSS; hits give high values | AID 588675, 2011;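 active means plate-corrected calcium response at least 3 library SD above typical, normal starting fluorescence, not activating the receptor alone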;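 further: compound read alongside a low EC10 to EC30 dose of BAM8-22 agonist; peak minus trough fluorescence over baseline measured at the second addition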
MrgX1 antag: antagonists of human MrgX1 receptor, primary screen, HEK293 cells, Fluo-4 calcium flux; Mas-related G-protein coupled receptor member X1 (Homo sapiens), Q96LB2; BAM8-22 antagonism; hits give low values; B-score at 10 µM; hit rate 1.3% among 310,000; AID 588676, 2011;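 active means calcium-response B-score plate-corrected more than 3 library SD below zero, starting fluorescence within 5 deviations, no agonist response on first addition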;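 further: peak minus trough fluorescence over baseline after final BAM8-22 challenge near maximal dose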
RGS4 block: RGS4 inhibitors, primary screen, cell-based, HEK293 M3R inducible RGS4, calcium flux | AID 463165, 2010 | B-score at 10 µM | Fluo-4 calcium flux; hits give high values; triggered by carbachol at its EC20 | hit rate 0.45% among 310,000;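 active means B-score, a plate-corrected calcium signal, over three deviations above library mean, with baseline fluorescence within five deviations of library mean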;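 further: RGS4 expression induced by doxycycline in cells with stable M3 receptor; B-score is computed from the integrated fluorescence ratio over baseline after carbachol; higher B-score means a larger calcium signal and so more RGS4 inhibition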
Target sequence (P49798 whole entry, looked up): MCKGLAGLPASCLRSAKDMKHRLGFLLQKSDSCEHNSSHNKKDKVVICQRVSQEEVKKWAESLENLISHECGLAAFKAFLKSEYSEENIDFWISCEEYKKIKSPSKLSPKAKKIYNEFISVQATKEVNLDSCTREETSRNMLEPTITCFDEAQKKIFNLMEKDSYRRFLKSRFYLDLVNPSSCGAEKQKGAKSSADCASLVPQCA
RGS4 pot: RGS4 potentiators or activators, primary screen, cell-based, HEK293 M3R inducible RGS4, calcium flux | carbachol calcium flux Fluo4; hits give low values | B-score at 10 µM | hit rate 0.92% among 310,000 | AID 463111, 2010;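 active means B-score of the integrated calcium signal more than 4 SD below the library mean, with starting fluorescence not abnormally high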;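 further: negative B-score means reduced calcium response which marks RGS4 activation or potentiation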
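Test system: HEK293 cells with stable M3R and inducible RGS4; also added: carbachol at ECmax as muscarinic agonist stimulus; schedule: dye loading 30 min 37 °C, buffer rest 30 min RT; technique: kinetic calcium fluorescence imaging with Fluo4-AM dye, 2 µM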
MrgX1 ag reconf: MrgX1 receptor agonists, duplicate retest, confirmation, HEK293 cells, Fluo-4 calcium flux; shares compounds with MrgX1 agonist; Fluo-4 calcium fluorescence, FDSS; activation, % at 10 µM; hit rate 78% among 600; AID 602412, 2012;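 active means calcium signal rise, corrected for plate position, at least 3 library SD high, with starting brightness within 5 such deviations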
HEK293 Ca flux: nonspecific calcium signal in parental HEK293, confirmation, counter-screen for MrgX1 antagonist project, parental HEK293 cells, Fluo-4 calcium flux; AID 624111, 2012; Fluo-4 calcium fluorescence, FDSS; shares compounds with MrgX1 antag; hit rate 2% among 4,000; fluorescence ratio F(max-min)/F0 at 10 µM;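 active means duplicate-averaged calcium fluorescence ratio at least three times the standard deviation of buffer wells, a nonspecific response in parental cells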
HEK293 Ca counter: calcium response in parental HEK293 cells, primary screen, counter-screen for MrgX1 allosteric activator project, cell-based, Fluo-4 calcium flux, duplicate; shares compounds with MrgX1 antag; Fluo-4 fluorescence ratio; hits give high values; fluorescence ratio F(max-min)/F0 at 10 µM; hit rate 0.4% among 4,000;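 active means calcium fluorescence ratio, averaged over duplicates, at least 3 SD of the buffer-well ratio, meaning a nonspecific response in receptor-free cells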;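 further: untransfected parental HEK293 lacking MrgX1 used as counterscreen for MrgX1 allosteric activators; fluorescence change taken during the second addition on a kinetic imager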
HEK293 Ca cntr2: calcium response in parental HEK293 cells, primary screen, counter-screen for MrgX1 agonist project, cell-based, Fluo-4 calcium flux, duplicate, agonist mode; shares compounds with MrgX1 antag; Fluo-4 calcium fluorescence (FDSS); hits give high values; fluorescence ratio F(max-min)/F0 at 10 µM; hit rate 8.7% among 4,000; AID 624115, 2012;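 active means calcium fluorescence ratio at least three times the spread of buffer wells, meaning a non-specific response in parental cells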
Numbers without * were called inactive; i = inactive; x = no result shown.

SMILES	MrgX1 agonist	MrgX1 PAM	MrgX1 antag	RGS4 block	RGS4 pot	MrgX1 ag reconf	HEK293 Ca flux	HEK293 Ca counter	HEK293 Ca cntr2
COc1ccc2oc3ccccc3c(=O)c2c1	i	i	i	i	i	x	x	x	x
Cc1cc(N2CCN(c3ccccc3)CC2)nc(N)n1	43*	i	i	i	i	252%*	i	i	i
CCCC(=O)Nc1c2c(nn1-c1ccc([N+](=O)[O-])cc1)CS(=O)(=O)C2	i	i	i	i	i	x	x	x	x
CN(c1ccccc1)c1nc(N2CCCC2)nc(-n2ccnc2)n1	48*	i	i	i	i	171%*	i	i	51*
CC(C)N(CCNCC(O)COc1ccc(C(C)(C)c2ccccc2)cc1)C(C)C (stereo unspecified)	i	i	i	i	i	x	x	x	x
Cc1ccc(CNC(=O)CNC(=O)[C@@H]2Cc3ccccc3CN2C(=O)OC(C)(C)C)cc1	i	i	i	i	i	x	x	x	x
Cc1cc(/C=C2\NC(=S)N(C)C2=O)ccc1N1CCCC1	91*	i	i	i	i	i	0.3*	i	203*
O=c1[nH]c(=O)n(Cc2ccccc2)c2c1C(C(F)(F)F)(C(F)(F)F)N=C(c1ccco1)N2	41*	i	i	i	i	223%*	i	i	58*
COc1ccc(C(C(=O)NCC2CCCO2)N(C(=O)Cn2nnc3ccccc32)c2ccccc2C(C)=O)cc1OC (stereo unspecified)	i	i	i	i	i	x	x	x	x
Cc1csc(/C(=N/OC(=O)c2ccco2)C(N)=O)n1	i	i	i	i	i	x	x	x	x
COc1ccc(C2N(c3ccccc3)C(=S)N3CCCN23)cc1 (stereo unspecified)	i	i	i	i	i	x	x	x	x
NC(=O)C1CCN(c2ncnc3c(-c4ccccc4)nsc23)CC1	i	i	i	i	i	x	x	x	x
CCN(C(=O)c1cnc(NC(C)C)cc1C(F)(F)F)c1ccc(Cl)cc1Cl	i	i	i	i	i	x	x	x	x
Cn1cc(/C=C/C(=O)c2ccccc2)c2ccccc21	i	i	i	i	i	x	x	x	x
Cc1ccnc(NC(=O)CCC(=O)c2cc(C)sc2C)c1	i	i	i	i	i	x	x	x	x
CCc1ccc(CNC(=O)c2cc3c(C)nc4ccccc4c3o2)cc1	i	i	i	i	i	x	x	x	x
O=c1c2c(-c3ccccc3)csc2ncn1/N=C/c1cccc([N+](=O)[O-])c1O	71*	i	i	i	i	315%*	i	i	76*
O=C(O)c1ccc(/C=N/NC(=O)c2ccc(NS(=O)(=O)c3cccs3)cc2)cc1	i	i	i	i	i	x	x	x	x
CCOC(=O)Cn1cnc2c(nnn2-c2ccc(F)cc2)c1=O	i	i	i	i	i	x	x	x	x
CC(=O)c1ccc(OC(C)C)c(CSC(=N)N)c1	38*	i	i	i	i	199%*	i	i	i
CS(=O)(=O)N(CC(=O)NCc1ccccc1)c1ccc(Cl)cc1	i	i	i	i	i	x	x	x	x
c1cnc(Sc2ccc3nnnn3n2)nc1	i	i	i	i	i	x	x	x	x
CC(c1ccccc1)C1C(C#N)=C(N)OC2=C1C(=O)CC(C)(C)C2 (stereo unspecified)	i	i	i	i	i	x	x	x	x
CCN1C(=O)/C(=C/c2ccc(N3CCCC3)cc2)NC1=S	70*	i	i	i	i	i	0.02*	i	251*
CC(C)c1ccc(NC2(C#N)C(=O)Nc3ccccc32)cc1 (stereo unspecified)	39*	i	i	i	i	191%*	i	i	49*
SMILES	MrgX1 agonist	MrgX1 PAM	MrgX1 antag	RGS4 block	RGS4 pot	MrgX1 ag reconf	HEK293 Ca flux	HEK293 Ca counter	HEK293 Ca cntr2
O=c1c2cc(Cl)ccc2nc(-c2ccc([N+](=O)[O-])cc2)n1O	72*	i	i	i	i	270%*	i	i	63*
c1ccc(-c2cn(-c3ccccc3)c3ncnc(N4CCCCC4)c23)cc1	i	i	i	i	i	x	x	x	x
Cc1ccc(Sc2cc(C)nc(-c3ccccn3)n2)cc1	31*	i	i	i	i	210%*	i	i	i
CCCCn1c(N)c(N(CC(C)C)C(=O)CCCc2cccs2)c(=O)[nH]c1=O	i	i	i	i	i	x	x	x	x
COc1ccc(NC(=O)c2ccc(-n3cncn3)c([N+](=O)[O-])c2)cc1OC	i	i	i	i	i	x	x	x	x
Cc1ccc(S(=O)(=O)NNC2CC(=O)N(c3ccc(Br)cc3)C2=O)cc1 (stereo unspecified)	i	i	i	i	i	x	x	x	x
CCOC(=O)C1(CC2CCCCO2)CCN(Cc2cc3ccccc3[nH]2)CC1 (stereo unspecified)	113*	i	i	i	i	651%*	i	i	95*
CCCc1[nH]n(-c2nc3ccccc3s2)c(=O)c1C=NCC1CCCO1 (stereo unspecified)	51*	i	i	i	i	187%*	i	i	i
Cc1cc(N2CCN(c3ccccc3)CC2)nc(-c2ccccc2)n1	i	i	i	i	i	x	x	x	x
Cc1cc(NCc2ccccc2)nc2ccccc12	83*	i	i	i	i	293%*	i	i	i
COc1ccc(N=C2NC(=O)S/C2=C\c2ccc(N(C)C)cc2)cc1	26*	i	i	i	-7.2*	230%*	i	i	57*
Cc1[nH]c(C)c(S(=O)(=O)N2CCN(c3ccc(Cl)cc3)CC2)c1C(=O)N1CCCC1	i	i	i	i	i	x	x	x	x
